Laboratory results taken from ChEMBL document CHEMBL1933016, “Hydroxycoumarins as selective MAO-B inhibitors” (Bioorg Med Chem Lett, 2012).
pIC50: −log10 of the molar value.

Experiments:
[1] = target: T1, Amine oxidase [flavin-containing] B (Homo sapiens, UniProt P27338); assay: Inhibition of human recombinant MAOB expressed in baculovirus-infected BTI insect cells assessed as using transformed p-tyramine after 15 mins by fluorimetric assay; assay type: single protein
T1 sequence (P27338 whole entry): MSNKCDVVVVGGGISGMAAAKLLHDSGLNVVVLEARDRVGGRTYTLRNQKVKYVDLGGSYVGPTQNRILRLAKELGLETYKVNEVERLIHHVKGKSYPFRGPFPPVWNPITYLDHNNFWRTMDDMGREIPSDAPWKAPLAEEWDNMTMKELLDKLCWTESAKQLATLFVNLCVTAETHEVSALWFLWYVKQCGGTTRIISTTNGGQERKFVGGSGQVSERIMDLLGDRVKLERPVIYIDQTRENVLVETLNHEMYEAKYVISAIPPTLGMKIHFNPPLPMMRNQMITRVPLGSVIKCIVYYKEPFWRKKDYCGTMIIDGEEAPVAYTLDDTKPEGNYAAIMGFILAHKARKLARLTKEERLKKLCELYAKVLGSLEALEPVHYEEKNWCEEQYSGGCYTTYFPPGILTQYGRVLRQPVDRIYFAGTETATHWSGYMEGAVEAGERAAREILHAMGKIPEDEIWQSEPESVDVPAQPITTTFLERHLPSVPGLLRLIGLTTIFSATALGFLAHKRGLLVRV

Homo sapiens = organism: Homo sapiens; assay: Selectivity index, ratio of IC50 for human recombinant MAOA to IC50 for human recombinant MAOB
Method in brief: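 The index is IC50(MAO-A)/IC50(MAO-B) from the fluorimetric Amplex Red/p-tyramine assay on recombinant human isoforms.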

[2] = target: T2, Amine oxidase [flavin-containing] A (Homo sapiens, UniProt P21397); assay: Inhibition of human recombinant MAOA expressed in baculovirus-infected BTI insect cells assessed as conversion of p-tyramine into p-hydroxyphenyl-acetaldehyde at 100 uM after 15 mins by fluorimetric assay; conditions: 0.25 h
T2 sequence (P21397 whole entry): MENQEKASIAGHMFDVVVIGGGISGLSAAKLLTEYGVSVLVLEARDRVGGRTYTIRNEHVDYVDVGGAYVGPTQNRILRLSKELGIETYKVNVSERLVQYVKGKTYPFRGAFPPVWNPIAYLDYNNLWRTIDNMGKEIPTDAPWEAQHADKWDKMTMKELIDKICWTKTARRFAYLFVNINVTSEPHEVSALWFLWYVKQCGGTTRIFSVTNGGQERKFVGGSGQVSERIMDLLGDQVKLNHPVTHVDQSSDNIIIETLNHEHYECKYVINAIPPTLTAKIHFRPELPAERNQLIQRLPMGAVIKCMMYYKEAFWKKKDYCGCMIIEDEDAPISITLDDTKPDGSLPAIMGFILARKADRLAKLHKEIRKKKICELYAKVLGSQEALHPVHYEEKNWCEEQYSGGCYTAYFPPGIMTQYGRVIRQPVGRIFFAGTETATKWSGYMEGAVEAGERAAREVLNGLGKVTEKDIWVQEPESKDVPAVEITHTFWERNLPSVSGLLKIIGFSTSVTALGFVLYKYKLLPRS
Method in brief: (§1)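 Recombinant hMAO-A or hMAO-B was adjusted to the same velocity (165 pmol p-tyramine/min; specific activity 150 nmol/min/mg for A, 22 for B). Enzyme and drug in 0.05 M sodium phosphate pH 7.4 were preincubated 15 min at 37 °C. Amplex Red, 1 U/mL HRP and 1 mM p-tyramine (final) were added, and resorufin fluorescence was read at 37 °C. Values were background-subtracted against enzyme-free blanks with vehicle controls.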

[3] = target: T1, Amine oxidase [flavin-containing] B; assay: Inhibition of human recombinant MAOB expressed in baculovirus-infected BTI insect cells assessed as using transformed p-tyramine at 100 uM after 15 mins by fluorimetric assay; conditions: 0.25 h; method in brief: as §1

pIC50 [1] | Ratio IC50 (Homo sapiens) | inhibition (INH) [2] | inhibition (INH) [3] | Structure (SMILES)
5.55 | > 36 | Not Active | – | COc1ccc(-c2c(O)c3cc(Cl)ccc3oc2=O)cc1Cl
– | – | Not Active | – | COc1ccc(-c2c(O)c3ccccc3oc2=O)cc1Cl
– | – | Not Active | Not Active | COc1ccc(-c2c(O)c3cc(Cl)ccc3oc2=O)cc1
4.49 | > 3.1 | Not Active | – | COc1ccc(-c2c(O)c3cc(C)ccc3oc2=O)cc1
4.37 | > 2.3 | Not Active | – | COc1ccc(-c2c(O)c3cc(C)ccc3oc2=O)cc1Cl
4.16 | > 1.4 | Not Active | – | COc1ccc(-c2c(O)c3ccccc3oc2=O)cc1
– | – | Not Active | Not Active | O=c1oc2ccccc2c(O)c1-c1ccccc1
